Compound activity deposited in PubChem BioAssay by The Scripps Research Institute Molecular Screening Center.
HTRA1 inh: HTRA1 (human) protease inhibition. actives 0.5% (n = 340,000). inhibition, % at 5.96 µM. recombinant HTRA1, FP-rhodamine activity-based probe, fluorescence polarization. AID 504803. Q92743; in the data active = inhibition above about 36%;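 also: 0% = enzyme with DMSO and 100% = wells lacking enzyme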
PRMT1 inh: inhibitors of human PRMT1; Q99873; recombinant PRMT1, activity-based probe fluorescence polarization; inhibition, % at 2.79 µM; actives 1.3% (n = 370,000);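 active = inhibition above about 21% made by adding two undisclosed values, limit read from the data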
SIAE inh: human SIAE inhibition, primary screen; AID 1053197; actives 0.69% (n = 370,000); Q9HAT2; SIAE FP-Rh probe binding, fluorescence polarization; inhibition, % at 9.66 µM;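 active = inhibition above a cutoff: mean of compounds within the control limits plus 3 SD of those, cut at about 17% in these data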;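 also: 0% = plate median of compound wells and 100% = probe without SIAE protein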
Target sequence (Q9HAT2 whole entry, looked up): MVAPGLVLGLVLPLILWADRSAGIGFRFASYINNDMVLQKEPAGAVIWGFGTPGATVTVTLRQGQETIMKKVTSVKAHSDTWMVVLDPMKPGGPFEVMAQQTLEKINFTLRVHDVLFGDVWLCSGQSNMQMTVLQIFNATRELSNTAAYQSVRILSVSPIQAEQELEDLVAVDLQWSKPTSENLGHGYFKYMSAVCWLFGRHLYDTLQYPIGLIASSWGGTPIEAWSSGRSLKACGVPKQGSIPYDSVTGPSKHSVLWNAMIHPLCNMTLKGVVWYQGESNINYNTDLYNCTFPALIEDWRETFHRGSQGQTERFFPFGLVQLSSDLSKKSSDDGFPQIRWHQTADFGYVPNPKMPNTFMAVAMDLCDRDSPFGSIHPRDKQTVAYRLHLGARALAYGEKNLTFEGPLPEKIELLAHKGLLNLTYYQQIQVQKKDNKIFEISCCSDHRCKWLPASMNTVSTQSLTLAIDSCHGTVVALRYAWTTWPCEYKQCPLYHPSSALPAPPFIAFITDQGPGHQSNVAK
TCR-CD3 inh: blocks the human TCR-CD3 interaction. inhibition, % at 9.4 µM. actives 0.37% (n = 360,000). TAMRA-labeled TCR probe fluorescence, biochemical; in the data active = inhibition above about 19%;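 also: recombinant mutant TCR 2C K166C tagged with TAMRA read by polarization; 0% = receptor in buffer alone and 100% = receptor with positive control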
mABHD4 FP: ABHD4 (mouse) inhibition, primary FP screen; Q8VD66; purified mABHD4, FP-Rh probe fluorescence polarization; inhibition, % at 8.92 µM; actives 0.54% (n = 370,000); AID 720543;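 active = inhibition exceeding the mean over every tested compound plus 3 SD, cut at about 30% in these data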;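 also: 0% = plate median of compound wells and 100% = S159A mutant with DMSO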
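Material: mouse ABHD4 enzyme, wild type; Benchmarks: S159A mutant high control, sample median low control; Buffer or medium: HEPES pH 7.0, NaCl, Pluronic buffer; Signal: fluorescence polarization; Read-out: percent inhibition of probe binding, normalized to plate controls; Timing: pre-incubation 45 min, probe exposure 60 min, at 25 °C; Dosing: 8.92 µM, single dose.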
HTRA1 conf: confirmation of human HTRA1 inhibitors; shares compounds with HTRA1 inh; inhibition, % at 5.96 µM; actives 66% (n = 1,600); recombinant HTRA1, FP-rhodamine activity-based probe, fluorescence polarization;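 active = mean inhibition over three repeats above a set limit taken from the earlier primary screen, cut at about 37% in these data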;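 also: 0% = HTRA1 with DMSO and 100% = wells lacking HTRA1; inhibitors block probe binding so polarization drops and inhibition rises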
* hit, by the source's call. Hits are enriched below; roughly 2.5% of the tested compounds scored in any of these assays.

CCCCCCCCC/C(=N\O)c1ccccn1 was read as HTRA1 inh 66*, PRMT1 inh -1, SIAE inh -6, TCR-CD3 inh 2, mABHD4 FP -5 and HTRA1 conf 66*.
`COc1cccc(N(C(=O)c2ccco2)C(C(=O)NC2CCCC2)c2ccc(N(C)C)cc2)c1` (stereo not given) gave HTRA1 inh 1, PRMT1 inh 1, SIAE inh 3, TCR-CD3 inh 5 and mABHD4 FP 4.
For CCN(CC)C(=O)c1ccc(-c2nnc(Nc3ccc(O)cc3)c3ccccc23)cc1 the results were HTRA1 inh 41*, PRMT1 inh 1, SIAE inh 4, TCR-CD3 inh -11, mABHD4 FP -5 and HTRA1 conf 25.
Screening CCCCC(=O)NC(=S)NNC(=O)c1ccc(OC)cc1 returned HTRA1 inh 3, PRMT1 inh 8, SIAE inh 0, TCR-CD3 inh 10 and mABHD4 FP 7.
For NC(=S)Nc1ccc(F)c(F)c1F the results were HTRA1 inh 4, PRMT1 inh 1, SIAE inh 8, TCR-CD3 inh 2 and mABHD4 FP -1.
Screening O=C1CCCC2=C1C(c1ccc(O)c(O)c1)Nc1ccc3ncccc3c12 (stereo not given) returned HTRA1 inh 40*, PRMT1 inh 34*, SIAE inh -10, TCR-CD3 inh 12, mABHD4 FP 10 and HTRA1 conf 67*.
`Cc1noc(C)c1S(=O)(=O)NC(=O)C1(C)CCN1C(=O)CC(c1ccccc1)c1ccccc1` (stereo not given) gave PRMT1 inh -4, SIAE inh 1, TCR-CD3 inh 1 and mABHD4 FP 5.
O=C1CC(/C=C/c2ccco2)=Nc2ccccc2N1 was read as HTRA1 inh 43* and HTRA1 conf -1.
`Cc1cccc2cc(-c3ccccc3)c(-c3ccccc3)c[n+]12` gave HTRA1 inh 56*, PRMT1 inh 4, SIAE inh 1, TCR-CD3 inh 3, mABHD4 FP 17 and HTRA1 conf 74*.
Screening Cc1[nH]c2ccccc2c1CC(=O)Nc1ccc(N(C)c2cccnc2)c(-c2ccc(F)c(F)c2)c1 returned PRMT1 inh 7, SIAE inh 8, TCR-CD3 inh -4 and mABHD4 FP 19.
For COc1ccc(-c2c[n+]3c4n2CCCCC4=C(c2ccc(Br)cc2)C3)cc1 the results were HTRA1 inh 52*, PRMT1 inh 1, SIAE inh 0, TCR-CD3 inh -9, mABHD4 FP 2 and HTRA1 conf 21.
Screening O=[N+]([O-])c1ccc(NN=Cc2cccc([N+](=O)[O-])c2)cc1 returned HTRA1 inh -2, PRMT1 inh 2, SIAE inh 15, TCR-CD3 inh -3 and mABHD4 FP 6.
For CC(=O)N1C(=O)CC(C)N(C(C)=O)c2ccc([N+](=O)[O-])cc21 (stereo not given) the results were HTRA1 inh 5, PRMT1 inh 0, SIAE inh -3, TCR-CD3 inh 13 and mABHD4 FP -7.
CN(C)c1ccc(C=c2c3ccccc3n3c2c2c([n+]3C)CCCC2)cc1 was read as HTRA1 inh 53*, PRMT1 inh 4, SIAE inh -4, TCR-CD3 inh -8, mABHD4 FP 8 and HTRA1 conf 55*.
`COc1cc(OC)cc(-c2nnc(SCC(=O)Nc3cccc(C(=O)O)c3)s2)c1` gave HTRA1 inh 0, PRMT1 inh -4, SIAE inh -4, TCR-CD3 inh 6 and mABHD4 FP -6.
CCOC(=O)N1CCN(S(=O)(=O)c2ccc(C(=O)NNc3nc4ccc(Cl)cc4s3)cc2)CC1 was read as HTRA1 inh 51* and HTRA1 conf 78*.
For O=c1c(Cc2ccccc2)c(O)ccn1Cc1ccc2c(c1)OCO2 the results were HTRA1 inh 1, PRMT1 inh -2, SIAE inh 1, TCR-CD3 inh 2 and mABHD4 FP -1.
Screening CCOC(=O)N1CCN(S(=O)(=O)c2ccc(C(=O)NNc3nc4c(C)cccc4s3)cc2)CC1 returned HTRA1 inh 48*, PRMT1 inh 9, SIAE inh 11, TCR-CD3 inh 5, mABHD4 FP 23 and HTRA1 conf 168*.
`Nc1cc([N+](=O)[O-])cc2oc(-c3ccccc3)cc12` gave HTRA1 inh 45*, PRMT1 inh 8, SIAE inh 3, TCR-CD3 inh -27, mABHD4 FP 23 and HTRA1 conf 38*.
Screening CCSC1OC(C(COC(C)=O)OC(C)=O)C(OC(C)=O)C1NC(C)=S (stereo not given) returned HTRA1 inh 0, PRMT1 inh 10, SIAE inh 10, TCR-CD3 inh 2 and mABHD4 FP 6.
For CC(=O)c1ccc(OCCCC(=O)NCCc2ccccc2)cc1 the results were HTRA1 inh -2, PRMT1 inh 3, SIAE inh -9, TCR-CD3 inh -5 and mABHD4 FP 2.
Screening Oc1ccccc1NCC(O)Cn1ccc2ccccc21 (stereo not given) returned HTRA1 inh 54*, PRMT1 inh 8, SIAE inh 10, TCR-CD3 inh 0, mABHD4 FP 27 and HTRA1 conf 21.
Screening O=C(Oc1ccc(OC(=O)c2ccco2)c(S(=O)(=O)c2ccc(Br)cc2)c1)c1ccco1 returned HTRA1 inh 42* and HTRA1 conf 51*.
O=C(N/N=C/c1cc(Br)c(Br)o1)c1ccc2c(c1)OCCO2 was read as HTRA1 inh 5, PRMT1 inh 9, SIAE inh 7, TCR-CD3 inh 9 and mABHD4 FP 6.
COc1cccc2c(N/N=C/c3ccc(O)c(O)c3)cc(C)nc12 was read as HTRA1 inh 47*, PRMT1 inh 3, SIAE inh -3, TCR-CD3 inh 5, mABHD4 FP 15 and HTRA1 conf 77*.
For Cc1ccc(NC(=O)CCCc2ccccc2)c([N+](=O)[O-])c1 the results were HTRA1 inh -5, PRMT1 inh -2, SIAE inh -11, TCR-CD3 inh 6 and mABHD4 FP -13.
Screening Oc1c(Br)cc(Br)c2cccnc12 returned HTRA1 inh 58*, PRMT1 inh 0, SIAE inh 27*, TCR-CD3 inh -6, mABHD4 FP 28 and HTRA1 conf 59*.
COCCNC(=O)C1CCCN(C(=O)c2cc(-c3cccs3)oc2C)CC1 (stereo not given) was read as PRMT1 inh -3, SIAE inh 2, TCR-CD3 inh -1 and mABHD4 FP 3.
For O=[N+]([O-])c1ccc(N/N=C/c2cccc(O)c2O)cc1 the results were HTRA1 inh 64*, PRMT1 inh 10, SIAE inh 12, TCR-CD3 inh -3, mABHD4 FP 21 and HTRA1 conf 46*.
CCOC(=O)CSc1nc(Cc2ccccc2)nc2ccccc12 was read as HTRA1 inh -19, PRMT1 inh 1, SIAE inh -2, TCR-CD3 inh 4 and mABHD4 FP -5.
